# Activity calls are given as the source filed them. No cut-off for these calls is given here. *1 amine or outer side, *2 acyl side, *3 side chain or, on linkers, in order; H or OH if unused. Where a SMILES comes first, the peptide text is derived from it. [ ]: non-standard residue; d: D form. X1 = O=C(CCOC[C@H]1O[C@@H](OCCCN[*:1])[C@H](O)[C@@H](O)[C@@H]1O)[*:2]
# How the values were obtained:
# [1] = biological target: Amyloid-beta precursor protein (Homo sapiens) (UniProt P05067); assay: Inhibition of amyloid beta (1 to 42) (unknown origin) fibril formation assessed as decrease in fluorescence plateau at compound/protein ratio of 1/1 after 42 hrs by ThT fluorescence assay relative to control
# Summary of the method: (§1)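 Aβ1-42 (1 mM in 1% ammonia, diluted in buffer) added to a final 10 μM into 40 μM ThT in 10 mM Tris-HCl, 100 mM NaCl pH 7.4, with compound at 100, 50, 10 or 1 μM (0.5% DMSO), at room temperature. Ex/em 440/485 nm read for 42 h, in duplicate or triplicate, 2–4 runs. t1/2 and plateau F expressed relative to Aβ alone.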
# [2] = biological target: Amyloid-beta precursor protein (Homo sapiens) (UniProt P05067); assay: Inhibition of amyloid beta (1 to 42) (unknown origin) fibril formation assessed as extension of aggregation half life at compound/protein ratio of 1/1 after 42 hrs by ThT fluorescence assay relative to control; parameters: Activity: scale not given: the % may be the effect or the level left; summary of the method: as §1
# [3] = biological target: Amyloid-beta precursor protein (Homo sapiens) (UniProt P05067); assay: Inhibition of amyloid beta (1 to 42) (unknown origin) fibril formation assessed as extension of aggregation half life at compound/protein ratio of 10/1 after 42 hrs by ThT fluorescence assay relative to control; parameters: Activity: scale not given: the % may be the effect or the level left; summary of the method: as §1
# [4] = biological target: Amyloid-beta precursor protein (Homo sapiens) (UniProt P05067); assay: Inhibition of amyloid beta (1 to 42) (unknown origin) fibril formation assessed as decrease in fluorescence plateau at compound/protein ratio of 10/1 after 42 hrs by ThT fluorescence assay relative to control; details: concentration not given here; summary of the method: as §1
# SH-SY5Y [5] = assay: Neuroprotective activity against amyloid beta (1 to 42)-induced toxicity in human SH-SY5Y cells assessed as cell viability at 0.25 to 5 uM after 24 hrs by MTS assay; type: functional, cell-based
# Summary of the method: (§2)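 Aβ1-42 at 50 μM in sterile PBS pre-incubated 24 h at room temperature with 1, 5, 10 or 50 μM compound, then diluted 1:10 (5 μM Aβ final) onto SH-SY5Y cells. Cells seeded at 20 000/well in low-serum Optimem, 37 °C, 5% CO2, 24 h. Exposure a further 24 h in quadruplicate. MTS viability or LDH release read; assays repeated twice.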
# [6] = biological target: Amyloid-beta precursor protein (Homo sapiens) (UniProt P05067); assay: Binding affinity to amyloid beta (1 to 42) (unknown origin) by SPR analysis
# Summary of the method: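 Aβ1-42 (0.05 μM in 10 mM sodium acetate pH 4.6) amine-coupled to an EDC/NHS-activated gold chip, then rinsed with 0.1% NH4OH to leave mainly monomer. Analytes in 150 mM PBS with 2% DMSO were injected at 12.5–200 μM for 1 min at 80 μL/min. DMSO solvent correction applied and the ethanolamine-blocked blank channel subtracted. Regeneration with 0.1% NH4OH.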
# SH-SY5Y [7] = assay: Neuroprotective activity against amyloid beta (1 to 42)-induced membrane damage in human SH-SY5Y cells at 0.1 to 5 uM after 24 hrs by LDH assay; type: functional, cell-based; summary of the method: as §2
# Plasma = assay: Metabolic stability in 10% human plasma assessed as drug degradation at 1 uM after 24 hrs by HPLC analysis; type: ADME, cell-free
# Summary of the method: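 Compounds taken from 40 μM DMSO stock to 1 μM in 10% human plasma/90% sterile PBS, held 24 h at 37 °C. Analysed by C18 HPLC with a 0–80% gradient (A: 0.1% TFA in water; B: 0.05% TFA in acetonitrile).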
# [8] = biological target: Amyloid-beta precursor protein (Homo sapiens) (UniProt P05067); assay: Inhibition of amyloid beta (1 to 42) (unknown origin) fibril formation after 42 hrs by ThT fluorescence assay; summary of the method: as §1
# [9] = biological target: Amyloid-beta precursor protein (Homo sapiens) (UniProt P05067); assay: Inhibition of amyloid beta (1 to 42) (unknown origin) aggregation after 42 hrs by uranyl acetate staining-based transmission electron microscopy
# Summary of the method: (§3)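 Samples prepared as for ThT: Aβ1-42 at 10 μM in 10 mM Tris-HCl, 100 mM NaCl pH 7.4, with or without compound at 10 or 100 μM. After 42 h, adsorbed 2 min onto carbon grids and negatively stained 45 s with 2% uranyl acetate. Imaged by TEM at 80 kV.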
# [10] = biological target: T1, Islet amyloid polypeptide (Homo sapiens) (UniProt P10997); assay: Inhibition of human IAPP fibril formation assessed as increase of aggregation half life at compound/protein ratio of 10/1 by ThT fluorescence assay
# T1 sequence (whole entry): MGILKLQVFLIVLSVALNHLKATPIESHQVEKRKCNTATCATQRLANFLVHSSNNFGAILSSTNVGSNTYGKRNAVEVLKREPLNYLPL
# [11] = biological target: T1, Islet amyloid polypeptide (Homo sapiens); assay: Inhibition of human IAPP fibril formation assessed as decrease in final fluorescence intensity at compound/protein ratio of 10/1 by ThT fluorescence assay
# [12] = biological target: Amyloid-beta precursor protein (Homo sapiens) (UniProt P05067); assay: Inhibition of amyloid beta (1 to 42) (unknown origin) aggregation assessed as scattered, short and scarce fiber formation at compound/protein ratio of 10/1 after 42 hrs by uranyl acetate staining-based transmission electron microscopy; summary of the method: as §3
# [13] = biological target: Amyloid-beta precursor protein (Homo sapiens) (UniProt P05067); assay: Inhibition of amyloid beta (1 to 42) (unknown origin) fibril formation assessed as extension of aggregation half life at compound/protein ratio of 0.1/1 after 42 hrs by ThT fluorescence assay relative to control; parameters: Activity: scale not given: the % may be the effect or the level left; summary of the method: as §1
# SH-SY5Y [14] = assay: Neuroprotective activity against amyloid beta (1 to 42)-induced toxicity in human SH-SY5Y cells assessed as reduction of cell death at 0.1 equiv after 24 hrs by MTS assay; type: functional; parameters: scale not given: the % may be the effect or the level left
# Summary of the method: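 SH-SY5Y cells seeded at 20 000/well in low-serum Optimem, 24 h at 37°C, 5% CO2. Aβ1-42 at 50 μM in sterile PBS pre-incubated 24 h at room temperature with 1, 5, 10 or 50 μM inhibitor, or without inhibitor. The mix was diluted 1:10 into Optimem (5 μM Aβ final) and added to cells in quadruplicate. After a further 24 h, viability was read by MTS. Assay run twice.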
# [15] = biological target: Amyloid-beta precursor protein (Homo sapiens) (UniProt P05067); assay: Inhibition of amyloid beta (1 to 42) (unknown origin) fibril formation assessed as decrease in fluorescence plateau at compound/protein ratio of 0.1/1 after 42 hrs by ThT fluorescence assay relative to control; details: concentration not given here; summary of the method: as §1
# [16] = biological target: Amyloid-beta precursor protein (Homo sapiens) (UniProt P05067); assay: Inhibition of amyloid beta (1 to 42) (unknown origin) aggregation assessed as appearance of less dense fiber at compound/protein ratio of 1/1 after 42 hrs by uranyl acetate staining-based transmission electron microscopy; summary of the method: as §3
# [17] = biological target: Amyloid-beta precursor protein (Homo sapiens) (UniProt P05067); assay: Inhibition of amyloid beta (1 to 42) (unknown origin) fibril formation at compound/protein ratio of 10/1, 1/1, 0.1/1 […] by ThT fluorescence assay
# [18] = biological target: Amyloid-beta precursor protein (Homo sapiens) (UniProt P05067); assay: Inhibition of amyloid beta (1 to 42) (unknown origin) aggregation assessed as appearance of glubular aggregation at compound/protein ratio of 1/1 after 42 hrs by transmission electron microscopy; summary of the method: as §3
# [19] = biological target: Amyloid-beta precursor protein (Homo sapiens) (UniProt P05067); assay: Binding affinity to synthetic 15N,13C-labelled recombinant amyloid beta (1 to 42) (unknown origin) assessed as negative nuclear overhauser effect at 0.4 mM after 2.5 weeks by 1D 1H water LOGSY method
# Summary of the method: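 WaterLOGSY at 5 °C in 50 mM sodium phosphate pH 7.4 with 10% D2O, synthetic Aβ1-42. Ligand at 0.4 mM. Selective water inversion with a 20 ms Gaussian pulse, 0.5 s mixing, 2 s recycle delay, 1200 scans (about 1 h), 500 MHz cryoprobe.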
# [20] = biological target: Amyloid-beta precursor protein (Homo sapiens) (UniProt P05067); assay: Inhibition of amyloid beta (1 to 42) (unknown origin) oligomerization assessed as remaining monomer level at compound/protein ratio of 1/1 after 12 hrs by capillary electrophoresis (reference value: 19%)
# Summary of the method: (§4)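 Aβ1-42 pretreated in 0.16% NH4OH, lyophilized, then reconstituted at 100 μM in 20 mM phosphate pH 7.4 with 2.5% DMSO, compound/peptide 1/1. Species separated in fused silica capillary (50 μm ID) with 80 mM phosphate pH 7.4 background electrolyte, −20 kV, 25 °C. UV detection at 190 nm; profiles taken at 0 and 12 h.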
# [21] = biological target: Amyloid-beta precursor protein (Homo sapiens) (UniProt P05067); assay: Binding affinity to synthetic 15N,13C-labelled recombinant amyloid beta (1 to 42) (unknown origin) at 0.4 mM after 2.5 weeks by saturation transfer difference method
# Summary of the method: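 1D 1H STD at 5 °C in 50 mM sodium phosphate pH 7.4 with 10% D2O. Cascade of 50 ms Gaussian pulses (B1 0.1 kHz, 3 s total) applied alternately on-resonance at −0.7 ppm and off-resonance at +30 ppm. 320 scans (50 min). Ligand at 0.4 mM.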
# [22] = biological target: Amyloid-beta precursor protein (Homo sapiens) (UniProt P05067); assay: Inhibition of amyloid beta (1 to 42) (unknown origin) oligomerization assessed as formation of larger than dodecamers at compound/protein ratio of 1/1 at 12 hrs by capillary electrophoresis; summary of the method: as §4
# [23] = biological target: Amyloid-beta precursor protein (Homo sapiens) (UniProt P05067); assay: Binding affinity to synthetic 15N,13C-labelled recombinant amyloid beta (1 to 42) (unknown origin) assessed as negative nuclear overhauser effect at 0.4 mM after 2.5 weeks by 2D NOESY method
# Summary of the method: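 2D NOESY at 5 °C with 0.2 s mixing time. Synthetic Aβ1-42 in 50 mM sodium phosphate pH 7.4 with 10% D2O, ligand at 0.4 mM, recorded at 500 MHz.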
# Amyloid-beta precursor protein (Homo sapiens), sequence (P05067 whole entry): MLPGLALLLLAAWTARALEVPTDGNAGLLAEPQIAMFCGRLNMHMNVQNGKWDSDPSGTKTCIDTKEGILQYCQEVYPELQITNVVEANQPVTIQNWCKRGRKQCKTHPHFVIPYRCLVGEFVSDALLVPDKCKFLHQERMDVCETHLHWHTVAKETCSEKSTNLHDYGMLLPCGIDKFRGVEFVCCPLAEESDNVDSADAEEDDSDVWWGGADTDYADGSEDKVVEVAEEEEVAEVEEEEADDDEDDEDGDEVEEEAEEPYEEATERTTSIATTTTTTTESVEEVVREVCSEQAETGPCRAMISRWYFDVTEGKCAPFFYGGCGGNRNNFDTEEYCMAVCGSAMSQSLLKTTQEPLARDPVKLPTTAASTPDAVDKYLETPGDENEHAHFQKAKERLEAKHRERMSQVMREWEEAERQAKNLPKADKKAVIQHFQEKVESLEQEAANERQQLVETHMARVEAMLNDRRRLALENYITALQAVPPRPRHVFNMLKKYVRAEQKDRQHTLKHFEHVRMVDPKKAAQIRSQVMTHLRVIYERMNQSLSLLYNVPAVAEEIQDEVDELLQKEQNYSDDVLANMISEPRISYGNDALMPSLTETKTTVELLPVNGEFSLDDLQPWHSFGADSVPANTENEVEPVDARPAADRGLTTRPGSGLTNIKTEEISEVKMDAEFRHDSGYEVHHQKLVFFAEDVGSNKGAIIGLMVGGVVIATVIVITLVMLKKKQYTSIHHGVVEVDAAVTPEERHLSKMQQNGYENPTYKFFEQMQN
Structure (SMILES),inhibition ([1]; concentration not given here) [%],Activity [2] [%],inhibition [3],inhibition [4] [%],inhibition [1],Activity [3] [%],Activity [6],inhibition [8],inhibition [9],also measured
COc1ccc(NC(C)=O)cc1C(=O)NNC(=O)[C@H](CCCCN)NC(=O)CCOC[C@H]1OC(OCCCNC(=O)[C@@H](NC(=O)[C@H](C)NC(=O)OC(C)(C)C)C(C)C)[C@H](O)[C@@H](O)[C@@H]1O (stereo not given in full),26,154,Active,84,–,–,–,–,–,–
COC(=O)[C@H](CC(C)C)NC(=O)[C@@H](NC(=O)CCOC[C@H]1O[C@@H](OCCCNC(=O)[C@@H](NC(=O)[C@H](C)N)C(C)C)[C@H](O)[C@@H](O)[C@@H]1O)C(C)C (H-AV[X1]VL-OMe),–,–,–,56,inactive,280,Dose-dependent effect,–,–,Activity (SH-SY5Y [5]): Active; inhibition [2]: inactive; Activity (SH-SY5Y [7]): Active; Stability (Plasma): Unstable
COc1ccc(NC(C)=O)cc1C(=O)NNC(=O)[C@H](CCCCNC(=O)OCc1ccccc1)NC(=O)CCOC[C@H]1OC(OCCCNC(=O)[C@@H](NC(=O)[C@H](C)N)C(C)C)[C@H](OCc2ccccc2)[C@@H](OCc2ccccc2)[C@@H]1OCc1ccccc1 (mixture of isomers),–,–,–,–,–,–,–,inactive,inactive,–
COc1ccc(NC(C)=O)cc1C(=O)NNC(=O)[C@H](CCCCN)NC(=O)CCOC[C@H]1OC(OCCCNC(=O)[C@@H](NC(=O)[C@H](C)N)C(C)C)[C@H](O)[C@@H](O)[C@@H]1O (mixture of isomers),29,148,Active,87,–,–,Dose-dependent effect,–,–,inhibition [10]: inactive; Activity (SH-SY5Y [5]): Active; inhibition [11]: inactive; inhibition [12]: Active; inhibition [13]: inactive; Activity (SH-SY5Y [7]): Active; Activity (SH-SY5Y [14]): 75%; inhibition [15]: 23%; inhibition [16]: Active; inhibition [17]: Active; Stability (Plasma): Stable; inhibition [18]: Active
COc1ccc(NC(C)=O)cc1C(=O)NNC(=O)[C@H](CCCCN)NC(=O)CCOC[C@H]1O[C@@H](OCCCNC(=O)[C@@H](NC(=O)[C@H](C)N)C(C)C)[C@H](O)[C@@H](O)[C@@H]1O,34,165,Active,90,–,–,Dose-dependent effect,–,–,Activity [19]: Active; Activity [20]: 52%; Activity [13]: 129%; Activity [21]: Active; inhibition [22]: Active; inhibition [15]: 16%; Activity [23]: Active
COc1ccc(NC(C)=O)cc1C(=O)NNC(=O)[C@@H](NC(=O)CCOC[C@H]1OC(OCCCNC(=O)[C@@H](NC(=O)[C@H](C)NC(=O)OC(C)(C)C)C(C)C)[C@H](O)[C@@H](O)[C@@H]1O)C(C)C (stereo not given in full),–,138,–,41,inactive,379,–,–,–,–
COc1ccc(NC(C)=O)cc1C(=O)NNC(=O)[C@@H](NC(=O)CCOC[C@H]1OC(OCCCNC(=O)[C@@H](NC(=O)[C@H](C)N)C(C)C)[C@H](OCc2ccccc2)[C@@H](OCc2ccccc2)[C@@H]1OCc1ccccc1)C(C)C (mixture of isomers),–,–,–,–,–,–,–,inactive,inactive,–
COc1ccc(NC(C)=O)cc1C(=O)NNC(=O)[C@H](CCCCNC(=O)OCc1ccccc1)NC(=O)CCOC[C@H]1OC(OCCCNC(=O)[C@@H](NC(=O)[C@H](C)NC(=O)OC(C)(C)C)C(C)C)[C@H](OCc2ccccc2)[C@@H](OCc2ccccc2)[C@@H]1OCc1ccccc1 (mixture of isomers),–,–,–,–,–,–,–,inactive,inactive,–
COc1ccc(NC(C)=O)cc1C(=O)NNC(=O)[C@@H](NC(=O)CCOC[C@H]1OC(OCCCNC(=O)[C@@H](NC(=O)[C@H](C)N)C(C)C)[C@H](O)[C@@H](O)[C@@H]1O)C(C)C (mixture of isomers),–,155,–,31,inactive,325,–,–,–,–
